This note sets out measurements from ChEMBL document CHEMBL1155412, “Novel powerful water-soluble lipid immunoadjuvants inducing mouse dendritic cell maturation and B cell proliferation using TLR2 pathway” (Bioorg Med Chem Lett, 2010).

Test [1] deals with Toll-like receptor 2 (Mus musculus) (UniProt Q9QUN7). The test can be described thus: Induction of TLR2-mediated mouse D1 dendritic cells maturation assessed as expression of CD54 and CD86 activation markers at 0.5 ug/ml after 24 hrs by flow cytometry in the presence of antagonist anti-TLR2 antibody treated 25 mins after anti-TLR2 antibody challenge. In general terms: A flow cytometer gives signals particle by particle.
Chain of Toll-like receptor 2 (Mus musculus) (Q9QUN7 whole entry): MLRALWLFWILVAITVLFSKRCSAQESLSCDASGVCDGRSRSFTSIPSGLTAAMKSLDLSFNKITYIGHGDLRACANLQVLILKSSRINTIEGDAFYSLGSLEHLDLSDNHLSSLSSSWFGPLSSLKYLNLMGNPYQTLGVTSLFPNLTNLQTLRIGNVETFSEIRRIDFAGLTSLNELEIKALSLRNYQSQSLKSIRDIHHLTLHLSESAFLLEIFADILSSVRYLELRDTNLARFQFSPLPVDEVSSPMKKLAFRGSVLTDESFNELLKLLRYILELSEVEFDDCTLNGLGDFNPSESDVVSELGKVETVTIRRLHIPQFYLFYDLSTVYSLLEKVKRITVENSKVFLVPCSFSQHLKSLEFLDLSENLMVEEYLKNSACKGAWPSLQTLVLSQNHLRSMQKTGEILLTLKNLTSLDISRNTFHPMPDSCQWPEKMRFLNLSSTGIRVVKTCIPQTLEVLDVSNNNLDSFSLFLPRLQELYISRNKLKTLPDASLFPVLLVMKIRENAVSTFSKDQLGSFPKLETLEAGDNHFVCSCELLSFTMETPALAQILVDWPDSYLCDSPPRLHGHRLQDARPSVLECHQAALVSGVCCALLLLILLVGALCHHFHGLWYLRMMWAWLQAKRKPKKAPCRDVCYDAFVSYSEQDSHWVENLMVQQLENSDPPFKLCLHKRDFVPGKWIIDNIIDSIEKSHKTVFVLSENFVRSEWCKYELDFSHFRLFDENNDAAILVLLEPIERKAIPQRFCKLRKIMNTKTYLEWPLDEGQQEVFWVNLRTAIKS

For test [2] the target is unchanged. Put plainly: Induction of TLR2-mediated mouse spleen B cells proliferation assessed as [3H]thymidin uptake at 0.02 ug/ml after 72 hrs. The essentials: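 Purified mouse spleen B cells cultured with analogs at indicated concentrations for 72 h; proliferation by [3H]-thymidine uptake. Stimulation index = mean cpm stimulated / mean cpm unstimulated; mean SI ± SD of three independent experiments, each in triplicate.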

For test [3] the target is unchanged. The test can be described thus: Induction of TLR2-mediated mouse D1 dendritic cells maturation assessed as expression of CD54 and CD86 activation markers at 0.5 ug/ml to 5 ug/ml after 24 hrs by flow cytometry in the presence of polymyxin B. In kind it is cell-based.
Test [4] has the same target. The test can be described thus: Induction of TLR2-mediated mouse spleen B cells proliferation assessed as [3H]thymidin uptake at 0.16 ug/ml after 72 hrs in the presence of antagonist anti-TLR2 antibody treated 25 mins after anti-TLR2 antibody challenge. The test is classed as functional, tissue-based.

The source made the active and inactive calls. The rule behind the calls is not given here.

On to `CCCCCCCCCCCCCCCC(=O)OC[C@H](CSC[C@H](N)C(=O)N[C@@H](C)C(=O)NCC(=O)NCCSSCCNC(=O)CNC(=O)OCCOCCOCCOCCOCCOCCOCCOCCOCCOCCOCCOCCOCCOCCOCCOCCOCCOCCOCCOCCOCCOCCOCCOCCOCCOCCOCCOCCOCCOCCOCCOCCOCCOCCOCCOCCOCCOCCOCCOCCOCCOCCOCCOCCO)OC(=O)CCCCCCCCCCCCCCC`, for which the outcome in test [1] and in test [4] was inactive. For the same compound, the outcome in test [2] and in test [3] was Active.
In the case of `CCCCCCCCCCCCCCCC(=O)N[C@@H](CSC[C@@H](COC(=O)CCCCCCCCCCCCCCC)OC(=O)CCCCCCCCCCCCCCC)C(=O)N[C@@H](C)C(=O)NCC(=O)NCCOCCOCCOCCOCCOCCOCCOCCOCCOCCOCCOCCOCCOCCOCCOCCOCCOCCOCCOCCOCCOCCOCCOCCOCCOCCOCCOCCOCCOCCOCCOCCOCCOCCOCCOCCOCCOCCOCCOCCOCCOCCOCCOCCOCCOC`, the outcome in test [1] and in test [4] was inactive. Moreover, the result in test [2] and in test [3] was Active.
As for `CCCCCCCCCCCCCCCC(=O)OC[C@H](CSC[C@H](NC(=O)COCCOCCOCCOCCOCCOCCOCCOCCOCCOCCOCCOCCOCCOCCOCCOCCOCCOCCOCCOCCOCCOCCOCCOCCOCCOCCOCCOCCOCCOCCOCCOCCOCCOCCOCCOCCOCCOCCOCCOCCOCCOCCOCCOCCOC)C(=O)N[C@@H](C)C(=O)NCC(=O)O)OC(=O)CCCCCCCCCCCCCCC`, the result in test [1] and in test [4] was inactive. The outcome in test [2] and in test [3] was Active.
With `CCCCCCCCCCCCCCCC(=O)OC[C@H](CSC[C@H](N)C(=O)N[C@@H](C)C(=O)NCC(=O)NCCOCCOCCOCCOCCOCCOCCOCCOCCOCCOCCOCCOCCOCCOCCOCCOCCOCCOCCOCCOCCOCCOCCOCCOCCOCCOCCOCCOCCOCCOCCOCCOCCOCCOCCOCCOCCOCCOCCOCCOCCOCCOCCOCCOCCOC)OC(=O)CCCCCCCCCCCCCCC`, the result in test [1] and in test [4] was inactive. Moreover, the result in test [2] and in test [3] was Active.
